Data set [1] deals with BV-2. Nature of the data set: Inhibition of NOS-dependent nitric oxide production in mouse BV2 cells. The format is functional, cell-based. In a few lines:
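Murine BV2 microglial cells. NOX activity was read as ROS production and NOS activity as NO production. DPI (NOX inhibitor) and L-NAME (NOS inhibitor) served as positive controls. IC50 is the mean ± SEM of 5–6 experiments on different days with cells from different passages.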

Data set [2] in a line: Inhibition of PMA-induced ROS production in human leukocytes at 25 uM. Type of data set: functional. Conditions: Leukocyte.
Data set [3] can be described thus: Inhibition of PMA plus ionomycin-induced IFN-gamma production in human CD8+ leukocytes measured as mean channel fluorescence at 5 uM. Type of data set: functional. In a few lines:
(§1)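 Human leukocytes were stimulated with PMA plus ionomycin. IL-2 (CD4+ Th cells) and IFN-γ (CD8+ cells) were measured by intracellular cytokine staining and read as mean channel fluorescence. Significance was tested against activator alone (P<0.05).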

Data set [4] can be described thus: Inhibition of fMLP-induced ROS production in human leukocytes at 25 uM. The format is functional. Conditions: Leukocyte.
The subject of data set [5] is CD4+ve Th. Nature of the data set: Inhibition of PMA plus ionomycin-induced IL2 production in human CD4+ Th cells measured as mean channel fluorescence at 25 uM. The format is functional. In a few lines: as §1
Data set [6] concerns CD4+ve Th. Briefly: Inhibition of PMA plus ionomycin-induced IL2 production in human CD4+ Th cells measured as mean channel fluorescence at 5 uM. Type of data set: functional. In a few lines:
as §1

The nature of data set [7]: Inhibition of PMA plus ionomycin-induced IFN-gamma production in human CD8+ leukocytes measured as mean channel fluorescence at 25 uM. Type of data set: functional. Summed up: as §1
A short description of data set [8]: Cytotoxicity against microglial cells at 5 uM. Conditions: mouse, microglia.
The nature of data set [9]: Cytotoxicity against microglial cells at 10 uM. Conditions: mouse, microglia.
A short description of data set [10]: Cytotoxicity against microglial cells at 25 uM. Conditions: mouse, microglia.
The subject of data set [11] is BV-2. Nature of the data set: Inhibition of LPS-induced TNFalpha production in mouse BV2 cells measured as mean channel fluorescence at 5 uM.
In data set [12] the test system is BV-2. Nature of the data set: Inhibition of LPS-induced TNFalpha production in mouse BV2 cells measured as mean channel fluorescence at 25 uM.
The test system of data set [13] is BV-2. Nature of the data set: Inhibition of NADPH oxidase-dependent reactive oxygen species production in mouse BV2 cells.
Data set [14] in a line: Inhibition of PMA-induced ROS production in human PMN. Type of data set: functional. Summed up:
(§2)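 Peripheral human neutrophils (PMN) or mononuclear cells (MNC) were stimulated with PMA (a PKC activator) or fMLP to induce ROS. IC50 is the mean ± SEM of 3–5 experiments on different days with cells from different donors.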

A short description of data set [15]: Inhibition of fMLP-induced ROS production in human PMN. The format is functional. Summed up: as §2
Data set [16] can be described thus: Inhibition of PMA-induced ROS production in human mononuclear leukocytes. The format is functional, cell-based. Summed up:
as §2

Data set [17] is described as follows: Inhibition of fMLP-induced ROS production in human mononuclear leukocytes. Type of data set: functional, cell-based. In a few lines:
as §2

Data set [18] is described as follows: DPPH radical scavenging activity. Type of data set: functional. A general note: DPPH is a stable violet radical that fades when it is reduced.
The target of data set [19] is T1, Protein kinase C (PKC) (Homo sapiens) (UniProt O94806+P41743+P17252+P05129+Q05655+P05771+Q05513+Q02156+P24723+Q15139+Q04759). Briefly: Inhibition of PKC in human peripheral leucocytes at 5 uM by ELISA. Type of data set: cell-based. Summed up: (§3)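 Protein kinase activity in human leukocytes is expressed as % inhibition relative to drug-free samples (taken as 100%). Values are the mean ± SEM of 3 experiments on different days with cells from different donors.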
For orientation: ELISA stands for enzyme-linked immunosorbent assay.

Data set [20] in a line: Inhibition of fMLP-induced calcium mobilisation in human peripheral leukocytes at 5 uM. The format is functional. In a few lines:
(§4)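 Human leukocytes were preloaded with Fura-2, and intracellular Ca2+ rise was followed after fMLP stimulation. Inhibition is expressed as % of the calcium increment in drug-free samples (taken as 100%). Values are the mean ± SEM of 3 experiments on different days with different donors.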
On the technique in general: Calcium flux is commonly read through the fluorescence of an indicator in the cells.

For data set [21], the target named is T1, Protein kinase C (PKC) (Homo sapiens). Briefly: Inhibition of PKC at 25 uM by ELISA. Type of data set: protein assay. Summed up:
as §3

Data set [22] in a line: Inhibition of fMLP-induced calcium mobilisation in human peripheral leukocytes at 25 uM. The format is functional. Summed up:
as §4

This passage reports IC50, inhibition and Activity results from ChEMBL document CHEMBL1146177, “Total synthesis and biological evaluation of viscolin, a 1,3-diphenylpropane as a novel potent anti-inflammatory agent” (Bioorg Med Chem Lett, 2006).

Structures are written as SMILES.

The term IC50 denotes the point on the concentration scale where inhibition reaches its midpoint. Read a low IC50 as greater potency in that assay. A word on the inhibition: it is the percentage by which the read-out fell short of the control.

For `COc1cc(CCCc2c(OC)cc(OCc3ccccc3)c(OC)c2OC)ccc1OCc1ccccc1`, half-maximal inhibition in the data set on BV-2 [1] (IC50) was put at 20 µM. Moreover, the inhibition at 25 µM in data set [2] came out at 20%; in data set [4], 37%. Further, the Activity in data set [3] was determined as 59; in the data set on CD4+ve Th [5], 102; with CD4+ve Th [6], 100; in data set [7], 65; in data set [8], 14.6%; in data set [9], 8.9%. The Activity worked out at 9.6% in data set [10], 164 with BV-2 [11] and 154 in the data set with BV-2 [12].

The molecule `COc1cc(C/C=C/c2c(OC)cc(OCc3ccccc3)c(OC)c2OC)ccc1OCc1ccccc1` had an IC50 with BV-2 [1] of 19 µM. Further, the results for the inhibition at 25 µM in [2] and in data set [4] were 20% and 37%, respectively. Further, the Activity in [3] worked out at 60; in the data set with CD4+ve Th [5], 103; in the data set with CD4+ve Th [6], 101; in data set [7], 65; in [8], 8.6%; in [9], 8.1%. The Activity in data set [10] is recorded as 10%; in the data set on BV-2 [11], 164; with BV-2 [12] it was 155.

Molecule `c1ccc2c(c1)[I+]c1ccccc1-2` [DIPHENYLENEIODONIUM] showed an IC50 in the data set with BV-2 [13] of 10.2 µM.

`COC(=O)[C@@H](N)CCCNC(=N)N[N+](=O)[O-]` [L-NAME] yielded an IC50 in the data set with BV-2 [1] of 36 µM. This counts as double-digit micromolar.

With `O=c1c(O)c(-c2ccc(O)c(O)c2)oc2cc(O)cc(O)c12` [QUERCETIN], the concentration for half-maximal inhibition (IC50) was 5.5 µM in data set [14], 2.5 µM in data set [15], 3.1 µM in data set [16] and 4 µM in data set [17].

`Cc1c(C)c2c(c(C)c1O)CCC(C)(C(=O)O)O2` (stereo unspecified) [TROLOX] returned an IC50 in [18] of 40.5 µM.

Turning to `COc1cc(CCCc2c(OC)cc(O)c(OC)c2OC)ccc1O` [VISCOLIN], the IC50 in data set [14] worked out at 12 µM; in data set [15], 1.4 µM; in data set [16], 8.3 µM; in [17], 2.5 µM; in the data set with BV-2 [1], 24 µM; in data set [18], 49.2 µM. In the data set with BV-2 [13], this molecule yielded an IC50 of 29.2 µM. In addition, the inhibition was determined as 34.4% in [19] and 48.8% in [21]. Besides, the inhibition at 5 µM in [20] was found to be 36.7%. Besides, the Activity in data set [3] is reported as 72; in the data set with CD4+ve Th [5], 112; with CD4+ve Th [6], 99; in data set [7], 67; in data set [8], 9.6%; in data set [9], 8.9%. The Activity is 14.6% in data set [10], 155 in the data set with BV-2 [11] and 121 in the data set on BV-2 [12]. The inhibition at 25 µM in data set [22] is 53.5%.
